Data on ten compounds can be found in ChEMBL document CHEMBL2385079, “Design, synthesis and pharmacological characterization of analogs of 2-aminoethyl diphenylborinate (2-APB), a known store-operated calcium channel blocker, for inhibition of TRPV6-mediated calcium transport” (Bioorg Med Chem, 2013).

Series [1] deals with T1, ORAI 1/2/3 (Homo sapiens, UniProt Q96D31+Q96SN7+Q9BRQ5). Nature of the series: Inhibition of ORAl1/2/3 in HEK293 cells assessed as inhibition of Ca2+ influx after 10 mins by FLIPR assay in presence of thapsigargin. The series is classed as cell-based. In outline: (§1)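 Untransfected HEK293 cells plated at 40,000 cells/well, used after 36 h and loaded 1 h at 37 °C with Calcium-5 dye in nominally Ca2+-free modified Krebs buffer (117 mM NaCl, 4.8 mM KCl, 1 mM MgCl2, 10 mM HEPES). After a 50 s baseline, compound is added together with 1 µM thapsigargin for 10 min. Ca2+ or Cd2+ is then added, and the rate of fluorescence rise is read by FLIPR Tetra (ex 470–495, em 515–575 nm). IC50 is the mean of six experiments.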

Series [2] deals with T2, Transient receptor potential cation channel subfamily V member 6 (Homo sapiens, UniProt Q9H1D0).
T2 sequence (Q9H1D0 whole entry): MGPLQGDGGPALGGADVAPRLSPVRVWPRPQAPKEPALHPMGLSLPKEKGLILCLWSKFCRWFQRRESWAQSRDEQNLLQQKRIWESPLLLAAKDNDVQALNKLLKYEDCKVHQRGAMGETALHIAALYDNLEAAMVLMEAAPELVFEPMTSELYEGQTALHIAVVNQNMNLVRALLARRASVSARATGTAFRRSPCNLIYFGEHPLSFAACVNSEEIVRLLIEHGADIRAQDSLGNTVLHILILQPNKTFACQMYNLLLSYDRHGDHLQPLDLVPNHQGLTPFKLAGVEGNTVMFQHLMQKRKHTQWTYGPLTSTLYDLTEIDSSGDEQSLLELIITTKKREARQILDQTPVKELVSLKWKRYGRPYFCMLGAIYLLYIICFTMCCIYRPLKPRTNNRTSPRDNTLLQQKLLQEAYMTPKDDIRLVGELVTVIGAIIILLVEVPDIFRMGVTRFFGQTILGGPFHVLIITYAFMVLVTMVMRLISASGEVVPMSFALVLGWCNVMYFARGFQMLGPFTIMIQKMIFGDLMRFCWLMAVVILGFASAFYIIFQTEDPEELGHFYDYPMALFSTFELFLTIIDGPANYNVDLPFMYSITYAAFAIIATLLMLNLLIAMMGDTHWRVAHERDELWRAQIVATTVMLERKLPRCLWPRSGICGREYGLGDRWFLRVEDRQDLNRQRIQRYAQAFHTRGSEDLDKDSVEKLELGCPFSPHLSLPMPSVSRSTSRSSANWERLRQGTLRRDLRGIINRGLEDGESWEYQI
Nature of the series: Inhibition of human TRPV6 transfected in HEK293 cells assessed as inhibition of Cd2+ influx after 5 mins by FLIPR assay. The class given is cell-based. In outline:
(§2)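 HEK293 clone stably expressing RFP-tagged hTRPV6, made by Lipofectamine transfection, G418 selection and picking of red-fluorescent single-cell colonies. Cells plated at 40,000/well and used after 36 h, then loaded 1 h at 37 °C with Calcium-5 in nominally Ca2+-free Krebs buffer. After a 50 s baseline, compound is given for 5 min. Then 2 mM CaCl2 or 50 µM CdCl2 is added, and the initial rate of fluorescence increase is read by FLIPR Tetra. IC50 is the average of six independent experiments.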

For series [3], the target named is T2, Transient receptor potential cation channel subfamily V member 6. Nature of the series: Inhibition of human TRPV6 transfected in HEK293 cells assessed as inhibition of Ca2+ influx after 5 mins by FLIPR assay. The class given is cell-based. In a few lines:
as §2

A short description of series [4]: Stability of the compound in CHCl3 by NMR analysis. The class given is physicochemical.
For series [5], the target named is T1, ORAI 1/2/3. Nature of the series: Inhibition of ORAl1/2/3 in HEK293 cells assessed as inhibition of Cd2+ influx after 10 mins by FLIPR assay in presence of thapsigargin. The series is classed as cell-based. In outline:
as §1

The target in series [6] is T1, ORAI 1/2/3. Nature of the series: Inhibition of ORAl1/2/3 in HEK293 cells assessed as inhibition of Cd2+ influx up to 500 uM after 10 mins by FLIPR assay in presence of thapsigargin. The series is classed as cell-based. In outline: as §1
For series [7], the target named is T1, ORAI 1/2/3. Nature of the series: Inhibition of ORAl1/2/3 in HEK293 cells assessed as inhibition of Ca2+ influx up to 500 uM after 10 mins by FLIPR assay in presence of thapsigargin. The series is classed as cell-based. In outline: as §1
For series [8], the target named is T3, Transient receptor potential cation channel subfamily V member 6 (Homo sapiens) (UniProt Q9H1D0).
T3 sequence (whole entry): T2 sequence (Q9H1D0 whole entry)
Nature of the series: Inhibition of human TRPV6 transfected in HEK293 cells assessed as inhibition of Cd2+ influx up to 500 uM after 5 mins by FLIPR assay. The series is classed as cell-based. In outline:
as §2

The target of series [9] is T3, Transient receptor potential cation channel subfamily V member 6 (Homo sapiens). Nature of the series: Inhibition of human TRPV6 transfected in HEK293 cells assessed as inhibition of Ca2+ influx up to 500 uM after 5 mins by FLIPR assay. The class given is cell-based. In outline:
as §2

Series [10] concerns the target T2, Transient receptor potential cation channel subfamily V member 6. Nature of the series: Inhibition of human TRPV6 transfected in HEK293 cells. The series is classed as cell-based. In outline: as §2
Another series concerns HEK293. Nature of the series: Selectivity ratio of IC50 for ORAl1/2/3 in HEK293 cells to IC50 for human TRPV6 transfected in HEK293 cells. The series is classed as cell-based.
Series [11] has as its target T3, Transient receptor potential cation channel subfamily V member 6 (Homo sapiens). Nature of the series: Ratio of 2-APB IC50 to compound IC50 for human TRPV6.

By IC50 is commonly meant the concentration that gives 50% inhibition.

Each structure is given as a SMILES string. The source made the active and inactive calls. No cut-off for these calls is given here.

With `O=C1O[B-](c2ccccc2)(c2ccccc2)[NH2+][C@H]1CO`, the IC50 at ORAI 1/2/3 [1] stood at 40.5 µM; in series [2], 20.2 µM; in series [3], 36.6 µM; at ORAI 1/2/3 [5], 9.8 µM. The Stability result in series [4] is given as “Stable”.

For `c1ccc(OB(Oc2ccccc2)Oc2ccccc2)cc1`, the inhibition result (at ORAI 1/2/3 [6]; at ORAI 1/2/3 [7]; in series [8]; in [9]) was “inactive” in each case.

In the case of `OB(O)O`, the inhibition entry (at ORAI 1/2/3 [6]; at ORAI 1/2/3 [7]; in [8]; in series [9]) was “inactive” throughout.

Consider `OB(O)c1ccccc1`, for which the inhibition result (on ORAI 1/2/3 [6]; on ORAI 1/2/3 [7]; in series [8]; in [9]) was “inactive” throughout.

Take `c1ccc([B-]2(c3ccccc3)[NH2+]CCO2)cc1`: the IC50 was 22.9 µM at ORAI 1/2/3 [1]; 24.5 µM in [2]; 20.7 µM in [3]; 22 µM in [10]; 11.9 µM on ORAI 1/2/3 [5].

As for `O=C1C[NH2+][B-](c2ccccc2)(c2ccccc2)O1`, the IC50 on ORAI 1/2/3 [1] stood at 38.6 µM; in series [2] it was 30.6 µM; in series [3] it was 12.9 µM; at ORAI 1/2/3 [5], 11 µM. Also, in [4], the Stability result was “Stable”.

`c1ccc([B-]2(c3cccnc3)[NH2+]CCO2)cc1` (stereo not given): the inhibition result (at ORAI 1/2/3 [6]; at ORAI 1/2/3 [7]; in series [8]; in [9]) was “inactive” throughout.

For `Cc1ccc([B-]2(c3ccccc3)[NH2+]CCO2)s1` (stereo not given), the IC50 at ORAI 1/2/3 [1] amounted to 30.9 µM; in series [2], 10 µM; in [3], 12.3 µM; on ORAI 1/2/3 [5] it was 25.2 µM. For the same compound, in the series on HEK293, the Ratio IC50 is 2.5.

Regarding `c1ccc([B-]2(c3ccccc3)Oc3cccc4ccc[n+]2c34)cc1`, the inhibition result (on ORAI 1/2/3 [6]; at ORAI 1/2/3 [7]; in [8]; in series [9]) was “inactive” each time.

`Ic1ccc([B-]2(c3ccccc3)[NH2+]CCO2)cc1` (stereo not given): the IC50 was found to be 2.8 µM on ORAI 1/2/3 [1], 5.2 µM in [2], 5.4 µM in [3] and 7.2 µM at ORAI 1/2/3 [5]. Also, the Ratio IC50 in [11] turned out to be 4.
